What was measured:
[1] = Partition coefficient (logP); assay type: physicochemical; conditions: octanol/water
Leishmania donovani [2] = test: In vitro inhibition of Leishmania donovani parasite; assay type: functional, organism-based
Outline: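 L. donovani MHOM/SD/62/1S-CL2D axenic amastigote-like forms, seeded at 10^6 cells/mL in amastigote medium with or without drug (DMSO at most 1.25% v/v). Incubated 72 h at 37 °C, humid 5% CO2. A tetrazolium-type Cell Titer reagent was then added for a further 8–12 h and absorbance read at 490 nm. IC50 fitted by a four-parameter log dose-response equation.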

Cricetinae gen. sp. [3] = test: Percent suppression of parasitaemia was measured in vivo against Visceral Leishmania donovani in hamsters at 13 mg/kg of dosage level.; assay type: functional, Cricetulus griseus
Outline: (§1)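 Hamsters, six per group, infected intracardially with 1.0×10^7 L. donovani Khartoum amastigotes from donor hamster spleens. Dosed intramuscularly for 4 consecutive days starting day 3 post-infection and screened blind. On day 7 the animals were sacrificed and total parasite number per liver was counted. Result expressed as % suppression of parasitemia.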

Cricetinae gen. sp. [4] = test: Percent suppression of parasitaemia was measured in vivo against Visceral Leishmania donovani in hamsters at 208 mg/kg of dosage level.; assay type: functional, Cricetulus griseus; outline: as §1
Cricetinae gen. sp. [5] = test: Percent suppression of parasitaemia was measured in vivo against Visceral Leishmania donovani in hamsters at 52 mg/kg of dosage level.; assay type: functional, Cricetulus griseus; outline: as §1
Cricetinae gen. sp. [6] = test: % suppression of parasitaemia was measured in vivo against Visceral Leishmania donovani in hamsters at 208 mg/kg of dosage level.; assay type: functional, Cricetulus griseus
Cricetinae gen. sp. [7] = test: % suppression of parasitaemia was measured in vivo against Visceral Leishmania donovani in hamsters at 52 mg/kg of dosage level.; assay type: functional, Cricetulus griseus
Leishmania donovani [8] = test: Compound was evaluated in vitro against Leishmania donovani parasite; assay type: functional, organism-based
Outline: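 Axenic amastigote-like L. donovani (MHOM/SD/62/1S-CL2D), seeded at 10^6 cells/mL with or without drug, DMSO ≤1.25% (v/v), 72 h at 37 °C, 5% CO2. Tetrazolium-type dehydrogenase reagent added, further 8–12 h, absorbance at 490 nm; IC50 from four-parameter log dose-response fit.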

Compound | logP [1] | IC50 (Leishmania donovani [2]) [µM] | also measured
O=S(=O)(c1cc(C(F)(F)F)ccc1Cl)N1CCN(c2ccccn2)CC1 | 3.45 | 44 | –
O=S(=O)(c1cc(C(F)(F)F)ccc1N1CCCC1)N1CCCC1 | 3.57 | 23 | Suppression (Cricetinae gen. sp. [3]): 16%; Suppression (Cricetinae gen. sp. [4]): 30%; Suppression (Cricetinae gen. sp. [5]): 29%
O=S(=O)(c1cc(C(F)(F)F)ccc1F)N1CCN(c2ccccn2)CC1 | 2.91 | > 450 | –
O=S(=O)(c1cc(C(F)(F)F)ccc1Cl)N1CCCCCC1 | 4.57 | 56 | –
CNS(=O)(=O)c1cc(C(F)(F)F)ccc1Cl | 2.63 | > 450 | –
O=S(=O)(c1cc(C(F)(F)F)ccc1F)N1CCCCCC1 | 4.03 | 108 | Suppression (Cricetinae gen. sp. [3]): 11%; Suppression (Cricetinae gen. sp. [4]): 19%; Suppression (Cricetinae gen. sp. [5]): 13%
O=S(=O)(c1cc(C(F)(F)F)ccc1Cl)N1CCCCC1 | 4.01 | 110 | –
CCN(CC)CCNS(=O)(=O)c1cc(C(F)(F)F)ccc1Cl | 3.85 | > 450 | –
CN1CCN(S(=O)(=O)c2cc(C(F)(F)F)ccc2Cl)CC1 | 3.16 | 321 | –
CCN(CC)CCNS(=O)(=O)c1cc(C(F)(F)F)ccc1F | 3.3 | > 450 | –
NS(=O)(=O)c1cc(C(F)(F)F)ccc1Cl | 1.98 | > 450 | –
O=[N+]([O-])c1cc(C(F)(F)F)cc([N+](=O)[O-])c1Cl [CHLORALIN] | 3.43 | – | Suppression (Cricetinae gen. sp. [6]): 32%; Suppression (Cricetinae gen. sp. [7]): 21%; IC50 (Leishmania donovani [8]): 1.3 µM
NS(=O)(=O)c1cc(C(F)(F)F)ccc1F | 1.68 | > 450 | –
O=S(=O)(c1cc(C(F)(F)F)ccc1Cl)N1CCCC1 | 3.44 | 115 | –
CNS(=O)(=O)c1cc(C(F)(F)F)ccc1F | 2.08 | > 450 | –
O=S(=O)(c1cc(C(F)(F)F)ccc1F)N1CCCC1 | 2.9 | > 450 | –
CN1CCN(S(=O)(=O)c2cc(C(F)(F)F)ccc2F)CC1 | 2.61 | 199 | –
MEGLUMINE ANTIMONATE | – | – | Suppression (Cricetinae gen. sp. [4]; Cricetulus griseus): 73%; Suppression (Cricetinae gen. sp. [5]; Cricetulus griseus): 27%
O=S(=O)(c1cc(C(F)(F)F)ccc1F)N1CCCCC1 | 3.47 | 418 | –

Reference: ChEMBL document CHEMBL1131410, “Synthesis and biological evaluation of 4-chloro-3, 5-dinitrobenzotrifluoride analogues as antileishmanial agents” (J Med Chem, 1998)
